{"data": "Experimental data gathered from unrelated publications", "CDK4 with cyclin D1": "Cyclin-dependent kinase 4, with cyclin D1 (CDK4, Homo sapiens, UniProt P11802)", "OSBP": "Oxysterol-binding protein 1 (OSBP, Homo sapiens, UniProt P22059)", "SLC22A8": "Organic anion transporter 3 (SLC22A8, Homo sapiens, UniProt Q8TCC7)", "note": "Compare with care: the assays were run in different laboratories. pIC50, pKd, pKi: −log10 of the molar value."}
{"SMILES": "CN(C)C(=O)c1cc2cnc(Nc3cccc(-c4cccc5c(=O)cc(N6CCOCC6)oc45)c3)nc2n1C1CCCC1", "target": "CDK4 with cyclin D1", "assay": "enzyme activity, inhibitor, radiometric", "endpoint": "pIC50", "result": 6.47}
{"SMILES": "CN(C)C(=O)c1cc2cnc(Nc3ccc(C(=O)NCCCCCCOc4cccc5c4C(=O)N(C4CCC(=O)NC4=O)C5=O)cc3)nc2n1C1CCCC1 (centres unmarked)", "target": "Cyclin-dependent kinase 4 (CDK4, Homo sapiens, UniProt P11802)", "assay": "binding, competition with immobilised ligand", "endpoint": "pKd", "result": "> 6.70"}
{"SMILES": "CCOc1ccc(C(=O)CC(SCc2ccc(Cl)cc2)C(=O)OC)cc1 (centres unmarked)", "target": "OSBP", "assay": "ligand displacement, FP", "endpoint": "pKi", "result": "< 3.00"}
{"SMILES": "O=C(O)c1ccc2nc(-c3cc(Cl)cc(Cl)c3)oc2c1", "target": "SLC22A8", "assay": "transporter uptake, inhibitor", "system": "HEK293", "conditions": "pH 7.4", "endpoint": "pKi", "result": 5.63}
{"SMILES": "Nc1nc2c(ncn2[C@@H]2O[C@H](COP(=O)(O)OP(=O)(O)OP(=O)(O)O)[C@@H](O)[C@H]2O)c(=O)[nH]1", "target": "GTPase KRas (KRAS, Homo sapiens, UniProt P01116, Q61H)", "assay": "binding", "endpoint": "pKd", "result": 6.93}
{"SMILES": "CN(C)C(=O)c1cc2cnc(Nc3cc(C(F)(F)F)c(-c4ccc5c(=O)cc(N6CCOCC6)oc5c4)cn3)nc2n1C1CCCC1", "target": "CDK4 with cyclin D1", "assay": "enzyme activity, inhibitor, radiometric", "endpoint": "pIC50", "result": "< 5.00"}
{"SMILES": "CCOc1ccc(C(=O)CC(SCc2ccc(Br)cc2)C(=O)O)cc1 (centres unmarked)", "target": "OSBP", "assay": "ligand displacement, FP", "endpoint": "pKi", "result": 3.34}
{"SMILES": "CN(C)C(=O)c1cc2cnc(Nc3cc(C(=O)O)cc(-c4cccc5c(=O)cc(N6CCOCC6)oc45)c3)nc2n1C1CCCC1", "target": "CDK4 with cyclin D1", "assay": "enzyme activity, inhibitor, radiometric", "endpoint": "pIC50", "result": "< 5.00"}
{"SMILES": "CCOc1ccc(C(=O)CC(SCc2ccccc2)C(=O)O)cc1 (centres unmarked)", "target": "OSBP", "assay": "ligand displacement, FP", "endpoint": "pKi", "result": "< 3.00"}
{"SMILES": "CSC[C@H]1O[C@@H](n2cnc3c(N)ncnc32)[C@H](O)[C@@H]1O", "target": "tapT (Escherichia coli, UniProt Q47319)", "assay": "binding, ITC", "endpoint": "pKd", "result": 3.82}
{"SMILES": "CCOc1ccc(C(=O)CC(SCc2ccc(OC)cc2)C(=O)O)cc1 (centres unmarked)", "target": "OSBP", "assay": "ligand displacement, FP", "endpoint": "pKi", "result": 3.26}
{"SMILES": "CN(C)C(=O)c1cc2cnc(Nc3cc(C(=O)O)cc(-c4ccc5c(=O)cc(N6CCOCC6)oc5c4)c3)nc2n1C1CCCC1", "target": "CDK4 with cyclin D1", "assay": "enzyme activity, inhibitor, radiometric", "endpoint": "pIC50", "result": 5.11}
{"SMILES": "C[S+](CC[C@H](N)C(=O)O)C[C@H]1O[C@@H](n2cnc3c(N)ncnc32)[C@H](O)[C@@H]1O (some centres unmarked)", "target": "tapT (Escherichia coli, UniProt Q47319, D137A)", "assay": "binding, ITC", "endpoint": "pKd", "result": 3.23}
{"SMILES": "C=CC(=O)N1C[C@H](Nc2ncnc3[nH]ccc23)CC[C@@H]1C", "target": "SLC22A8", "assay": "transporter uptake, inhibitor", "system": "HEK293", "conditions": "pH 7.4", "endpoint": "pKi", "result": 4.39}
